# Laboratory results reported in paper PMC8320615 (Current Research in Toxicology, 2021).
# Where two headings read alike, the source gives them in different places.
# Tests used:
# [1] = MTT cytotoxicity on HepaRG cells in HK-2/HepaRG co-culture; type: cell-based; settings: human; for IC50 at 24 h / IC50 at 48 h: HepaRG cells in co-culture with HK-2 cells (IdMOC plates)
# Outline: (§1)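 HK-2 (RPMI-1640) and HepaRG (William's E plus Tox supplement), passages 10–15, seeded together in IdMOC plates and allowed 4 h at 37 °C, 5% CO2. Test compound at several concentrations, DMSO ≤0.5% final, for 24 h and 48 h; MTT read-out. Triptolide positive control: 10 μmol/L for HK-2, 25 μmol/L for HepaRG. IC50 by nonlinear regression; mean ± SD. 48 h IC50 under 100 μM scored toxic.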
# [2] = MTT cytotoxicity on HK-2 cells in HK-2/HepaRG co-culture; type: cell-based; settings: human; for IC50 at 24 h / IC50 at 48 h: HK-2 cells in co-culture with HepaRG cells (IdMOC plates)
# Outline: as §1
# [3] = system: HepaRG cells; assay: MTT cytotoxicity on HepaRG cells in HK-2/HepaRG co-culture; type: cell-based; settings: co-culture; for IC50: MTT; for effect on viability of HepaRG cells (in words): per Table 3
# Outline: as §1
# [4] = system: HK-2 cells; assay: MTT cytotoxicity on HK-2 cells in HK-2/HepaRG co-culture; type: cell-based; settings: co-culture; for IC50: MTT
# Outline: as §1
# [5] = Outline: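 Liver call by software prediction over five injury markers (AlkPhos, GGT, LDH, SGOT, SGPT), positive when three are positive. Kidney call by a self-built QSAR classifier (accuracy 76.7%) giving positive/negative. In vitro, 48 h MTT IC50 under 100 μM in HK-2/HepaRG co-culture counted as toxic. Compounds flagged when either approach was positive.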
# [6] = system: HK-2 cells; assay: MTT cytotoxicity on HK-2 cells in single culture; type: cell-based; settings: Homo sapiens, HK-2, 24 h, read-out: IC50 HK-2 Single culture
# Outline: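 HK-2 cells (passages 10–15) in RPMI-1640 with 10% FBS at 37 °C, 5% CO2, cultured alone and exposed 24 h to a range of test compound concentrations, DMSO ≤0.5% final; vehicle control 0.5% DMSO. Viability by MTT; IC50 from nonlinear regression.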
# [7] = reported in the literature ref Wang et al., 2009; cited from earlier work
# [8] = read-out: Hepatic cytotoxicity IC50 HepaRG 24 h, 24 h
# [9] = read-out: Hepatic cytotoxicity IC50 HepaRG 48 h, 48 h
# [10] = read-out: Renal cytotoxicity IC50 HK-2 24 h, 24 h
# [11] = read-out: Renal cytotoxicity IC50 HK-2 48 h, 48 h
Compound,IC50 at 24 h [1],IC50 at 48 h [1],IC50 at 24 h [2],IC50 at 48 h [2],"IC50 [3, 8]","IC50 [3, 9]","IC50 [4, 10]","IC50 [4, 11]",further results
"O=C1c2ccccc2C(=O)c2ccccc21 [No. 17, 9,10-Anthracenedione]",93.4 µM,84.4 µM,> 500 µM,138 µM,–,–,–,–,–
"CC(=O)OC[C@H]1O[C@@H](Oc2cc(O)cc3cc4oc(C)cc(=O)c4c(O)c23)[C@H](O)[C@@H](O)[C@@H]1O [No. 24, Nor-rubrofusarin-6-O-β-D-(6’-O-acetyl)glucopyranoside]",–,–,–,–,> 500 µM,226 µM,> 500 µM,> 500 µM,–
"Cc1cc2c(c(O)c1O)C(=O)c1c(O)cc(O)cc1C2=O [No. 13, Alaternin (quinone)]",–,–,–,–,> 500 µM,> 500 µM,> 500 µM,> 500 µM,–
"COc1c(O)c(C)cc2c1C(=O)c1c(ccc(O)c1O)C2=O [No. 7, 1,2,7-trihydroxy-8-methoxy-6-methyl-9,10-anthraquinone]",> 500 µM,44.2 µM,> 500 µM,> 500 µM,–,–,–,–,–
"O=C(O)c1cc(O)c2c(c1)C(=O)c1cccc(O)c1C2=O [No. 11, Rhein]",307 µM,36.1 µM,229 µM,44.1 µM,–,–,–,–,effect on viability of HepaRG cells (in words) [3]: decreased the viability of HepaRG cells; effect on viability of HK-2 cells (in words) ([4]; per Table 3): reduced the viability of HK-2 cells; both hepatotoxicity and nephrotoxicity (in words) [5]: both hepatotoxicity and nephrotoxicity
"COc1cc2c(c(O)c1OC)C(=O)c1c(cc(C)c(O)c1OC)C2=O [No. 2, Obtusin]",–,–,–,–,298 µM,81.2 µM,50.5 µM,57.8 µM,both hepatotoxicity and nephrotoxicity (in words) [5]: both hepatotoxicity and nephrotoxicity
"CC(=O)c1c(C)cc2cc(O)cc(O[C@@H]3O[C@H](CO)[C@@H](O)[C@H](O)[C@H]3O)c2c1O [No. 25, 6-Hydroxymusizin-8-O-β-D-glucopyranoside]",–,–,–,–,> 500 µM,317 µM,> 500 µM,> 500 µM,–
"COc1c(O)c(C)cc2c1C(=O)c1c(cc(O)c(O)c1O)C2=O [No. 6, 1,2,3,7-tetrahydroxy-8-methoxy-6-methyl-anthraquinone]",> 500 µM,209 µM,> 500 µM,283 µM,–,–,–,–,–
"COc1ccc2c(c1OC)C(=O)c1c(cc(C)c(O)c1OC)C2=O [No. 4, 1,7,8-methoxyl-2-hydroxyl-3-methyl-anthraquinone]",–,–,–,–,420 µM,192 µM,332 µM,37.5 µM,–
"COc1c(O)c(C)cc2c1C(=O)c1c(O)cccc1C2=O [No. 3, Obtusifoline]",117 µM,35 µM,310 µM,389 µM,–,–,–,–,–
"O=C(O)c1cc(O)c2c(c1)C(=O)c1cccc(O[C@@H]3O[C@H](CO)[C@@H](O)[C@H](O)[C@H]3O)c1C2=O [No. 15, Rhein-8-O-β-D-glucoside]",–,–,–,–,> 500 µM,208 µM,> 500 µM,108 µM,–
9-Dehydroxyeurotinone (EDG) [No. 21],–,–,–,–,448 µM,331 µM,380 µM,111 µM,–
"COc1cc2c(c(O)c1OC)C(=O)c1c(cc(C)c(O[C@@H]3O[C@H](CO)[C@@H](O)[C@H](O)[C@H]3O)c1OC)C2=O [No. 18, Gluco-obtusin]",–,–,–,–,178 µM,125 µM,255 µM,> 500 µM,–
"CC(C)[C@]12O[C@H]1[C@@H]1O[C@]13[C@]1(O[C@H]1C[C@H]1C4=C(CC[C@@]13C)C(=O)OC4)[C@@H]2O [Triptolide, reference compound]",–,–,–,–,–,–,–,–,viability at 25 μmol/L ([1]; HepaRG cells co-cultured with HK-2 cells in IdMOC plates): 50.5 ± 5.68%; viability at 10 μmol/L ([2]; HK-2 cells co-cultured with HepaRG cells in IdMOC plates): 43.6 ± 2.26%
"Cc1cc(O)c2c(c1)C(=O)c1cc(O)cc(O)c1C2=O [No. 8, Emodin]",125 µM,31.9 µM,89 µM,122 µM,–,–,–,–,effect on viability of HepaRG cells (in words) [3]: decreased the viability of HepaRG cells; IC50 [6]: 140 µM; both hepatotoxicity and nephrotoxicity (in words) [5]: both hepatotoxicity and nephrotoxicity
"COc1c(O[C@@H]2O[C@H](CO)[C@@H](O)[C@H](O)[C@H]2O)c(C)cc2c1C(=O)c1c(O)cccc1C2=O [No. 16, Obtusifoline-2-O-β-D-glucoside]",–,–,–,–,108 µM,98.5 µM,270 µM,251 µM,–
"COc1c(O)cc2c(c1O)C(=O)c1c(cc(C)c(O)c1OC)C2=O [No. 5, Aurantio-obtusin]",333 µM,75.5 µM,> 500 µM,117 µM,–,–,–,–,effect on viability of HepaRG cells (in words) [3]: decreased the viability of HepaRG cells
"Cc1cc(O)c2c(c1)C(=O)c1cccc(O)c1C2=O [No. 9, Chrysophanol]",> 500 µM,170 µM,> 500 µM,93.9 µM,–,–,–,–,–
"COc1cc(O)c2c(c1)C(=O)c1cc(C)cc(O)c1C2=O [No. 12, Physcion]",> 500 µM,73.6 µM,> 500 µM,196 µM,–,–,–,–,–
"O=C1c2cccc(O)c2C(=O)c2c(O)cc(CO)cc21 [No. 10, Aloe-emodin]",> 500 µM,96.2 µM,> 500 µM,134 µM,–,–,–,–,effect on viability of HepaRG cells (in words) [3]: decreased the viability of HepaRG cells; nephrotoxicity in vivo (in words) [7]: nephrotoxic
"COc1c(O[C@@H]2O[C@H](CO)[C@@H](O)[C@H](O)[C@H]2O)cc2c(c1O)C(=O)c1c(cc(C)c(O)c1OC)C2=O [No. 20, Glucoaurantio-obtusin]",–,–,–,–,154 µM,–,> 500 µM,–,–
2-O-β-D-Glucoside-9-dehydroxyeurotinone [No. 22],–,–,–,–,> 500 µM,> 500 µM,> 500 µM,> 500 µM,–
"COc1cc2c(c(OC)c1OC)C(=O)c1c(cc(C)c(O)c1OC)C2=O [No. 1, Chryso-obtusin]",71.9 µM,388 µM,53 µM,33.6 µM,–,–,–,–,–
